RGS4 inh = RGS4 inhibitors, primary screen, cell-based, HEK293 M3R inducible RGS4, calcium flux; Fluo-4 calcium flux; active compounds read high; triggered by carbachol at its EC20; B-score at 10 µM; 310,000 compounds, 0.45% hits;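 active = B-score, a plate-corrected calcium signal, over three deviations above library mean, with baseline fluorescence within five deviations of library mean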;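 also: RGS4 expression induced by doxycycline in cells with stable M3 receptor; B-score is computed from the integrated fluorescence ratio over baseline after carbachol; higher B-score means a larger calcium signal and so more RGS4 inhibition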
Target sequence (P49798 whole entry, looked up): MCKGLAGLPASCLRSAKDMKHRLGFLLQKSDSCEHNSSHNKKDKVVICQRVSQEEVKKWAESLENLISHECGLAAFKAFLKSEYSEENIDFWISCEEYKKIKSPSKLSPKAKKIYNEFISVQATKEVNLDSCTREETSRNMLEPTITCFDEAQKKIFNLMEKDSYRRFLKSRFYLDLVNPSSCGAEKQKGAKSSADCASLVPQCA
MrgX1 antag = antagonists of human MrgX1 receptor, primary screen, HEK293 cells, Fluo-4 calcium flux | Mas-related G-protein coupled receptor member X1 (Homo sapiens), Q96LB2 | AID 588676, 2011 | 310,000 compounds, 1.3% hits | B-score at 10 µM | BAM8-22 antagonism; active compounds read low;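 active = calcium-response B-score plate-corrected more than 3 library SD below zero, starting fluorescence within 5 deviations, no agonist response on first addition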;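 also: peak minus trough fluorescence over baseline after final BAM8-22 challenge near maximal dose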
Target sequence (Q96LB2 whole entry, looked up): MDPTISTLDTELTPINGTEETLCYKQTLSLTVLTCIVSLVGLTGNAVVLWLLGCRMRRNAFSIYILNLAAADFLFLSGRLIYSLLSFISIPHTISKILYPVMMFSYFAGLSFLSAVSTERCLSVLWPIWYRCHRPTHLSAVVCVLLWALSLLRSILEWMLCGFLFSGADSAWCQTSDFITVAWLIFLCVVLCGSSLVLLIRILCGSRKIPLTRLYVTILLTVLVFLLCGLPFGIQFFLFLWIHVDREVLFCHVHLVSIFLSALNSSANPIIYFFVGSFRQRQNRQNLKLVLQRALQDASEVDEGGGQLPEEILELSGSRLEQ
MrgX1 allo act = positive allosteric modulators of MrgX1, primary screen, HEK293 cells, Fluo-4 calcium flux. FDSS; active compounds read high. B-score at 10 µM. 310,000 compounds, 0.63% hits. Mas-related G-protein coupled receptor member X1 (Homo sapiens), Q96LB2;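 active = plate-corrected calcium response at least 3 library SD above typical, normal starting fluorescence, not activating the receptor alone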;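 also: compound read alongside a low EC10 to EC30 dose of BAM8-22 agonist; peak minus trough fluorescence over baseline measured at the second addition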
MrgX1 agonist = agonists of human MrgX1 receptor, primary screen, HEK293 cells, Fluo-4 calcium flux. 310,000 compounds, 0.44% hits. Fluo-4 calcium fluorescence, agonist mode; active compounds read high. B-score at 10 µM;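 active = calcium response B-score plate-corrected fluorescence ratio at least 3 library SD, with starting fluorescence B-score inside 5 SD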
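Material: MrgX1-expressing HEK293 cells; input: 15,000 cells per well; doses: test compound given as first of three sequential additions; schedule: overnight plating before 1 h dye loading; technique: Fluo-4 NW calcium-flux fluorescence, kinetic read; evaluation: baseline-normalised fluorescence change ratio, B-scored; control set: plate-wise positive and negative controls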
RGS4 pot = RGS4 potentiators or activators, primary screen, cell-based, HEK293 M3R inducible RGS4, calcium flux. B-score at 10 µM. carbachol calcium flux Fluo4; active compounds read low. 310,000 compounds, 0.92% hits;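 active = B-score of the integrated calcium signal more than 4 SD below the library mean, with starting fluorescence not abnormally high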;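 also: negative B-score means reduced calcium response which marks RGS4 activation or potentiation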
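System: HEK293 FlpIn-TREx cells, stable M3R, doxycycline-inducible RGS4. Timing: overnight RGS4 induction, 30 min dye load 37 °C, 20 min compound RT. Also added: carbachol, ECmax concentration. Measured by: Fluo4 fluorescence kinetic imaging of calcium. Evaluation: integrated calcium ratio converted to B score.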
MrgX1 allo conf = MrgX1 positive allosteric modulators, duplicate retest, confirmation, HEK293 cells, Fluo-4 calcium flux. shares compounds with MrgX1 allo act. Fluo-4 calcium fluorescence, FDSS. activation (ratio percentage), % at 10 µM. 1,200 compounds, 13% hits. AID 602413, 2012;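 active = ratio at least 3 SD above the weak peptide control, stable starting fluorescence, no direct agonism earlier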;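 also: compound followed by low BAM8-22 agonist challenge near EC20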
HEK293 Ca flux = nonspecific calcium signal in parental HEK293, confirmation, counter-screen for MrgX1 antagonist project, parental HEK293 cells, Fluo-4 calcium flux; Fluo-4 calcium fluorescence, FDSS; fluorescence ratio F(max-min)/F0 at 10 µM; AID 624111, 2012; shares compounds with MrgX1 antag; 4,000 compounds, 2% hits;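 active = duplicate-averaged calcium fluorescence ratio at least three times the standard deviation of buffer wells, a nonspecific response in parental cells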
HEK293 Ca counter = calcium response in parental HEK293 cells, primary screen, counter-screen for MrgX1 allosteric activator project, cell-based, Fluo-4 calcium flux, duplicate | shares compounds with MrgX1 antag | Fluo-4 fluorescence ratio; active compounds read high | fluorescence ratio F(max-min)/F0 at 10 µM | 4,000 compounds, 0.4% hits;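 active = calcium fluorescence ratio, averaged over duplicates, at least 3 SD of the buffer-well ratio, meaning a nonspecific response in receptor-free cells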;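 also: untransfected parental HEK293 lacking MrgX1 used as counterscreen for MrgX1 allosteric activators; fluorescence change taken during the second addition on a kinetic imager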
HEK293 Ca cntr2 = calcium response in parental HEK293 cells, primary screen, counter-screen for MrgX1 agonist project, cell-based, Fluo-4 calcium flux, duplicate, agonist mode. shares compounds with MrgX1 antag. Fluo-4 calcium fluorescence (FDSS); active compounds read high. fluorescence ratio F(max-min)/F0 at 10 µM. 4,000 compounds, 8.7% hits;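 active = calcium fluorescence ratio at least three times the spread of buffer wells, meaning a non-specific response in parental cells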
Numbers stand for hits. Shown are actives, neighbours in structure and some others; about 3.5% of the full set was active somewhere.

Results for O=C(CN(C(=O)CNS(=O)(=O)c1ccccc1)c1ccc(F)cc1)NCc1ccco1 ?
RGS4 inh: inactive; MrgX1 antag: inactive; MrgX1 allo act: inactive; MrgX1 agonist: inactive; RGS4 pot: inactive

How did Brc1ccc2c(c1)CNc1c(ncnc1N1CCOCC1)O2 do in these assays?
RGS4 inh: inactive; MrgX1 antag: inactive; MrgX1 allo act: 11; MrgX1 agonist: inactive; RGS4 pot: inactive; MrgX1 allo conf: 18%; HEK293 Ca flux: inactive; HEK293 Ca counter: inactive; HEK293 Ca cntr2: inactive

How did CCOC(=O)c1ccc(NC(=O)C2CC3CCC2C3)cc1 (configuration not stated) do in these assays?
RGS4 inh: inactive; MrgX1 antag: inactive; MrgX1 allo act: 7.5; MrgX1 agonist: inactive; RGS4 pot: inactive; MrgX1 allo conf: inactive; HEK293 Ca flux: inactive; HEK293 Ca counter: inactive; HEK293 Ca cntr2: inactive

Results for CC(Oc1ccc(Cl)cc1)c1ccc(C#N)c(=O)[nH]1 (configuration not stated) ?
RGS4 inh: inactive; MrgX1 antag: inactive; MrgX1 allo act: inactive; MrgX1 agonist: inactive; RGS4 pot: inactive

What do the screens show for `Cc1ccc(S(=O)(=O)N/N=C/c2cccc3nccnc23)cc1`?
RGS4 inh: inactive; MrgX1 antag: inactive; MrgX1 allo act: 20; MrgX1 agonist: inactive; RGS4 pot: inactive; MrgX1 allo conf: inactive; HEK293 Ca flux: inactive; HEK293 Ca counter: inactive; HEK293 Ca cntr2: inactive

Results for COC(=O)Nc1ccc(SCC(=O)c2cccc([N+](=O)[O-])c2)cc1 ?
RGS4 inh: inactive; MrgX1 antag: inactive; MrgX1 allo act: inactive; MrgX1 agonist: inactive; RGS4 pot: inactive

How did Cc1ccc2nc(-c3cccc(Br)c3)cc(C(=O)NC3=NCCS3)c2c1 do in these assays?
RGS4 inh: inactive; MrgX1 antag: inactive; MrgX1 allo act: 31; MrgX1 agonist: inactive; RGS4 pot: inactive; MrgX1 allo conf: inactive; HEK293 Ca flux: inactive; HEK293 Ca counter: inactive; HEK293 Ca cntr2: inactive

What do the screens show for `Cc1cc(C)cc(NC2=C(N)C(=O)c3ccccc3C2=O)c1`?
RGS4 inh: inactive; MrgX1 antag: inactive; MrgX1 allo act: inactive; MrgX1 agonist: inactive; RGS4 pot: inactive

Results for O=C(Oc1ccc2ccc(O)cc2c1)c1ccccc1Cl ?
RGS4 inh: inactive; MrgX1 antag: inactive; MrgX1 allo act: inactive; MrgX1 agonist: inactive; RGS4 pot: inactive

What do the screens show for `Cc1ccc(-n2cnc3cc(NCc4cccs4)ccc32)cc1`?
RGS4 inh: inactive; MrgX1 antag: inactive; MrgX1 allo act: 9.8; MrgX1 agonist: inactive; RGS4 pot: inactive; MrgX1 allo conf: inactive; HEK293 Ca flux: inactive; HEK293 Ca counter: inactive; HEK293 Ca cntr2: inactive

Assay outcomes: PubChem, Johns Hopkins Ion Channel Center
